{"data": "Assay results gathered from unrelated publications", "LRRK2": "Leucine-rich repeat serine/threonine-protein kinase 2 (LRRK2, Homo sapiens, UniProt Q5S007)", "Ephx2": "Bifunctional epoxide hydrolase 2 (Ephx2, Rattus norvegicus, UniProt P80299)", "PDE3A": "cGMP-inhibited 3',5'-cyclic phosphodiesterase 3A (PDE3A, Homo sapiens, UniProt Q14432)", "MAPK14": "Mitogen-activated protein kinase 14 (MAPK14, Homo sapiens, UniProt Q16539)", "note": "Lines come from different studies, so protocols differ. pIC50: −log10 of the molar value."}
{"SMILES": "COCCOCOc1ccc(C(=O)/C=C/c2ccc(C(=O)O)cc2)cc1C12CC3CC(CC(C3)C1)C2", "target": "Inhibitor of nuclear factor kappa-B kinase subunit beta (IKBKB, Homo sapiens, UniProt O14920)", "effect on": "enzyme activity", "mode": "inhibitor", "technique": "TR-FRET", "pIC50": 4.78}
{"SMILES": "CC(Cc1ccc(O)c(O)c1)C(C)Cc1ccc(O)c(O)c1 (stereo not drawn)", "target": "LRRK2", "effect on": "enzyme activity", "mode": "inhibitor", "technique": "radiometric", "pIC50": 6.34}
{"SMILES": "CC(O)C(C)C(=O)N1CCC(NC(=O)Nc2ccc(OC(F)(F)F)c(F)c2)CC1 (stereo not drawn)", "target": "Ephx2", "effect on": "enzyme activity", "mode": "inhibitor", "pIC50": 8.37}
{"SMILES": "CC1Cc2ccccc2N1C(=O)NCCCCN(C)[C@@H]1Cc2cccc3[nH]c(=O)n(c23)C1 (mixture of isomers)", "target": "5-hydroxytryptamine receptor 1A (HTR1A, Homo sapiens, UniProt P08908)", "effect on": "ligand displacement", "technique": "radioligand", "pIC50": 7.59}
{"SMILES": "O=C(/C=C/c1ccc(O)c(O)c1)O[C@H](Cc1ccc(O)c(O)c1)C(=O)O", "target": "LRRK2", "effect on": "enzyme activity", "mode": "inhibitor", "technique": "radiometric", "pIC50": 5.73}
{"SMILES": "N#Cc1ccc(COc2cccc(C3CCN(Cc4nc5ccc(C(=O)O)cc5n4C[C@@H]4CCO4)CC3)n2)c(F)c1", "target": "PDE3A", "effect on": "enzyme activity", "mode": "inhibitor", "pIC50": 5.64}
{"SMILES": "CCC(C)(O)C(=O)N1CCC(NC(=O)Nc2ccc(OC(F)(F)F)c(F)c2)CC1 (stereo not drawn)", "target": "Ephx2", "effect on": "enzyme activity", "mode": "inhibitor", "pIC50": 7.97}
{"SMILES": "Cc1cnc(-c2ccc(-c3ccc(NC(=O)Nc4c(F)cc(F)cc4F)cc3F)c3c2C(=O)NC3)[nH]1", "target": "LRRK2", "effect on": "enzyme activity", "mode": "inhibitor", "pIC50": 7.87}
{"SMILES": "CC(C)C[C@H](NC(=O)[C@H]1O[C@@H]1C(=O)O)C(=O)NCCCCN=C(N)N", "target": "Dipeptidyl peptidase 1 (CTSC, Homo sapiens, UniProt P53634)", "effect on": "enzyme activity", "mode": "inhibitor", "pIC50": 6.13}
{"SMILES": "CC1=CC[C@@H](C(C)(C)O)CC1", "target": "Urease subunit beta (ureB, Helicobacter pylori, UniProt P69996)", "effect on": "enzyme activity in cells", "mode": "inhibitor", "technique": "absorbance", "pIC50": 5.03}
{"SMILES": "Cc1nn2c(-c3c(C)nn(C)c3-c3ccc(C(F)(F)F)cc3)nc(CO)c2c(=O)[nH]1", "target": "PDE3A", "effect on": "enzyme activity", "mode": "inhibitor", "pIC50": 4.93}
{"SMILES": "COc1ccc2c(Oc3ccc4c(C(=O)Nc5ccccc5N)cccc4c3)ccnc2c1", "target": "Macrophage-stimulating protein receptor (MST1R, Homo sapiens, UniProt Q04912)", "effect on": "enzyme activity", "mode": "inhibitor", "pIC50": "< 6.30"}
{"SMILES": "Cc1cc(C)nc(NC(=S)N2CCN(c3ccncc3)CC2)c1", "target": "MAPK14", "effect on": "enzyme activity", "mode": "inhibitor", "technique": "ADP detection", "pIC50": 7.00}
{"SMILES": "N#C/C(=C\\c1ccc(O)c(O)c1)C(=O)OC/C=C/c1ccccc1", "target": "LRRK2", "effect on": "enzyme activity", "mode": "inhibitor", "technique": "radiometric", "pIC50": 6.21}
{"SMILES": "CN(C)CCC=C1c2ccccc2CCc2ccccc21", "target": "Estrogen receptor (ESR1, Homo sapiens, UniProt P03372)", "effect on": "reporter gene", "mode": "antagonist", "pIC50": 4.60}
{"SMILES": "Cc1ccc(NC(=O)c2cccc(N(C)C)c2)cc1NC(=O)c1ccc(O)cc1", "target": "MAPK14", "effect on": "enzyme activity", "mode": "inhibitor", "technique": "ADP detection", "pIC50": 6.52}
{"SMILES": "CN1CCN(c2ccc(Nc3ncc4cc(C#N)c(=O)n(C5CCCC5)c4n3)cc2)CC1", "target": "Casein kinase I isoform epsilon (CSNK1E, Homo sapiens, UniProt P49674)", "effect on": "enzyme activity", "mode": "inhibitor", "pIC50": 5.26}
{"SMILES": "CC(C)(C)n1nc(-c2cnc3cc(OC4CC4)ccc3c2)c(C(N)=O)c1N", "target": "MAPK14", "effect on": "cell-free assay", "pIC50": "< 5.00"}
{"SMILES": "COc1cc(C[C@H]2C(=O)OC[C@@H]2Cc2ccc(OC)c(OC)c2)ccc1O", "target": "PDE3A", "effect on": "enzyme activity", "mode": "inhibitor", "pIC50": "< 4.70"}
{"SMILES": "CC(C)(C)n1nc(-c2ccc3nc(OC4CC4)ccc3c2)c(C(N)=O)c1N", "target": "Death-associated protein kinase 3 (DAPK3, Homo sapiens, UniProt O43293)", "effect on": "cell-free assay", "pIC50": "< 5.00"}
{"SMILES": "Cn1c(=O)c([N+](=O)[O-])c(Cl)c2ccccc21", "target": "Adenylate cyclase type 1 (Homo sapiens, UniProt Q08828)", "effect on": "cAMP", "pIC50": 6.52}
